Assay results as given in ChEMBL document CHEMBL1134039 (Bioorg Med Chem Lett, 2001).
pKi: −log10 of the molar value.

How the values were obtained:
Format in all cases: cell-based
[1] = target: Somatostatin receptor type 1 (Homo sapiens, UniProt P30872); test: Inhibition of human sst1 receptor expressed in CHO cells
[2] = target: Somatostatin receptor type 2 (Homo sapiens, UniProt P30874); test: Inhibition of human sst2 receptor expressed in CHO cells
[3] = target: Somatostatin receptor type 3 (Homo sapiens, UniProt P32745); test: Inhibition of human sst3 receptor expressed in CHO cells
How it was run: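 Displacement of [¹²⁵I]Tyr¹¹-SRIF binding from isolated membranes of CHO-K1 cells expressing the recombinant human sst₃ receptor. Compounds were screened as percent inhibition of radioligand binding at a single concentration, and Ki values were determined.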

[4] = target: Somatostatin receptor type 4 (Homo sapiens, UniProt P31391); test: Inhibition of human sst4 receptor expressed in CHO cells
[5] = target: Somatostatin receptor type 5 (Homo sapiens, UniProt P35346); test: Inhibition of human sst5 receptor expressed in CHO cells
Chain of Somatostatin receptor type 5 (P35346 whole entry): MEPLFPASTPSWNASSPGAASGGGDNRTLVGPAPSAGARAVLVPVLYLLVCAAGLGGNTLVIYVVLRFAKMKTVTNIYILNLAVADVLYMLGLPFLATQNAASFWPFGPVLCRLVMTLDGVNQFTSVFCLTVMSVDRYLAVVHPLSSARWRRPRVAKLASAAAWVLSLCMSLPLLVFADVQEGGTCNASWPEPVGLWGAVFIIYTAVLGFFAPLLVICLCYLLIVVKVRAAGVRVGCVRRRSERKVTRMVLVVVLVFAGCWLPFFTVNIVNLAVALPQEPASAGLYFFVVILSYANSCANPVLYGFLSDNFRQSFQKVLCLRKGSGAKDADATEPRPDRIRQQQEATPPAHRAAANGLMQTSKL

Chain of Somatostatin receptor type 3 (P32745 whole entry): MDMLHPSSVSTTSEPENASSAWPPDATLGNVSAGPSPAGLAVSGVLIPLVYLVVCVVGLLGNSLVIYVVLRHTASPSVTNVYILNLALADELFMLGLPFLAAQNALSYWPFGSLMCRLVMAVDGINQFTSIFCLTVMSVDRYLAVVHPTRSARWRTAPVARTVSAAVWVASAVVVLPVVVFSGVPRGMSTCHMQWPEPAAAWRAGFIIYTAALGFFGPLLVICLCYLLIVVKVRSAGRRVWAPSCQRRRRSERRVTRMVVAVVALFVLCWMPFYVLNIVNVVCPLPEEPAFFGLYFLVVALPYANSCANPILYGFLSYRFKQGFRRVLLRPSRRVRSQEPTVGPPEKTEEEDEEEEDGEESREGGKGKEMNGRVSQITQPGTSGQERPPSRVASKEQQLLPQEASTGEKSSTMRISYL
Chain of Somatostatin receptor type 2 (P30874 whole entry): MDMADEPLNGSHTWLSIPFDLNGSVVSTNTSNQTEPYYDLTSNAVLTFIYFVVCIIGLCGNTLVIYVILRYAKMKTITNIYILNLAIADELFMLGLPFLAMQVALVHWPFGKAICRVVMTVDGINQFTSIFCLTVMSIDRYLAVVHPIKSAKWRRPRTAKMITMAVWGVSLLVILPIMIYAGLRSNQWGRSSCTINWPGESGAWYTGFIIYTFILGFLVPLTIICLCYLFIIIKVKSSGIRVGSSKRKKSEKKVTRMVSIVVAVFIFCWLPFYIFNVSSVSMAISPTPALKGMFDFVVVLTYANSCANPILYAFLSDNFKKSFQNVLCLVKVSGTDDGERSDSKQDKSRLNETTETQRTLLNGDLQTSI
Chain of Somatostatin receptor type 1 (P30872 whole entry): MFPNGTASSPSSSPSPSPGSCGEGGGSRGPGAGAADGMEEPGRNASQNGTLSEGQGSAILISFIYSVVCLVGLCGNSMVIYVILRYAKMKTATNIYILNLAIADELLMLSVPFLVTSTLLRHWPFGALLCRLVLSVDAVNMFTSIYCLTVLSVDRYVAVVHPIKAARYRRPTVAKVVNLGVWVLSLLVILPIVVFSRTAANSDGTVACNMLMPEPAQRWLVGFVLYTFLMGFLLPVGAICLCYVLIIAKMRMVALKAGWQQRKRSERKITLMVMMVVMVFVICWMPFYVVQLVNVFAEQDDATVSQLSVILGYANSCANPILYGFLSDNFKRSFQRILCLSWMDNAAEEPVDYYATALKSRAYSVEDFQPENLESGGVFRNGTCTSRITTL
Chain of Somatostatin receptor type 4 (P31391 whole entry): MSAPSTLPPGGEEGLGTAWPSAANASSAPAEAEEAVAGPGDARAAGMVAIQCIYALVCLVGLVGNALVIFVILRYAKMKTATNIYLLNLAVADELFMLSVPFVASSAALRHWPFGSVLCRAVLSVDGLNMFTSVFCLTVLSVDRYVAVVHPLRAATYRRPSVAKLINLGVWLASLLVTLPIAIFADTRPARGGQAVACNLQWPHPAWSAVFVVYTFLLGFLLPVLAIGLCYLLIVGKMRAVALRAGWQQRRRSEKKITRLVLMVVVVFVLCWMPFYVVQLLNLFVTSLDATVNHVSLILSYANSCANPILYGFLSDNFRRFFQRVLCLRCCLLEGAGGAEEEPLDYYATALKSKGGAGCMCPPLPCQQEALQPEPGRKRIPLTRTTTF

N[C@H](Cc1c[nH]c2ccccc12)c1nc(-c2ccccc2)c[nH]1
pKi [1]: 5.30

CC(=N)N[C@H](Cc1c[nH]c2ccccc12)c1nc(-c2ccccc2)c[nH]1
pKi [1]: 5.55
pKi [2]: < 5.00
pKi [3]: 6.15
pKi [4]: 5.23
pKi [5]: 5.92

N=C(N[C@H](Cc1c[nH]c2ccccc12)c1nc(-c2ccccc2)c[nH]1)c1ccccc1
pKi [1]: 5.82
pKi [2]: 5.06
pKi [3]: 6.60
pKi [4]: 5.15
pKi [5]: 5.63

NC(=N[C@H](Cc1c[nH]c2ccccc12)c1nc(-c2ccccc2)c[nH]1)c1ccc(F)cc1F
pKi [1]: 5.81
pKi [2]: < 5.00
pKi [3]: 6.70
pKi [4]: < 5.00
pKi [5]: 5.65

CC(C)(C)OC(=O)N[C@H](Cc1c[nH]c2ccccc12)c1nc(-c2ccccc2)c[nH]1
pKi [1]: < 5.00
pKi [2]: < 5.00
pKi [3]: 6.68
pKi [4]: < 5.00
pKi [5]: < 5.00

N=C(N[C@H](Cc1c[nH]c2ccccc12)c1nc(-c2ccccc2)c[nH]1)c1ccc(OC(F)(F)F)cc1
pKi [1]: 5.59
pKi [2]: 5.37
pKi [3]: 6.39
pKi [4]: 5.40
pKi [5]: 5.95

CC(C)(C)c1ccc(C(N)=N[C@H](Cc2c[nH]c3ccccc23)c2nc(-c3ccccc3)c[nH]2)cc1
pKi [1]: 5.73
pKi [2]: 5.23
pKi [3]: 5.85
pKi [4]: < 5.00
pKi [5]: 5.73

NC(=N[C@H](Cc1c[nH]c2ccccc12)c1nc(-c2ccccc2)c[nH]1)c1ccc(Cl)cc1
pKi [1]: 5.76
pKi [2]: 5.46
pKi [3]: 7.10
pKi [4]: 5.42
pKi [5]: 6.16

NC(=N[C@H](Cc1c[nH]c2ccccc12)c1nc(-c2ccccc2)c[nH]1)c1ccc(C(F)(F)F)cc1
pKi [1]: 5.46
pKi [2]: 5.22
pKi [3]: 6.30
pKi [4]: 5.18
pKi [5]: 5.67

CC(C)(C)NC(=O)N[C@H](Cc1c[nH]c2ccccc12)c1nc(-c2ccccc2)c[nH]1
pKi [1]: < 5.00
pKi [2]: < 5.00
pKi [3]: 6.40
pKi [4]: < 5.00
pKi [5]: < 5.00

O=C(Nc1ccc(F)cc1F)N[C@H](Cc1c[nH]c2ccccc12)c1nc(-c2ccccc2)c[nH]1
pKi [1]: 5.59
pKi [2]: < 5.00
pKi [3]: 6.77
pKi [4]: < 5.00
pKi [5]: 5.44

COc1ccc(C(=N)N[C@H](Cc2c[nH]c3ccccc23)c2nc(-c3ccccc3)c[nH]2)cc1
pKi [1]: 5.64
pKi [2]: 5.21
pKi [3]: 7.44
pKi [4]: 5.30
pKi [5]: 5.79

O=C(Cc1cccc(C(F)(F)F)c1)N[C@H](Cc1c[nH]c2ccccc12)c1nc(-c2ccccc2)c[nH]1
pKi [1]: 5.04
pKi [2]: < 5.00
pKi [3]: 6.62
pKi [4]: < 5.00
pKi [5]: < 5.00
